Assay results gathered from unrelated publications.
CSF1R autoinhibited: Macrophage colony-stimulating factor 1 receptor, autoinhibited (CSF1R, Homo sapiens, UniProt P07333)
CSF1R: Macrophage colony-stimulating factor 1 receptor (CSF1R, Homo sapiens, UniProt P07333)
CSF1R Y969C: Macrophage colony-stimulating factor 1 receptor (CSF1R, Homo sapiens, UniProt P07333, Y969C)

`N[C@@H]1CCN(c2nccc(-c3cnn4ncccc34)n2)C1` gave a remaining binding of 100% (CSF1R autoinhibited; binding; 1 µM).
The remaining signal of `c1ccc(-c2n[nH]c3c2oc2ccccc23)cc1` is reported as 78.1% (CSF1R; cell-free assay; 0.5 µM).
For `Cc1cc(NC(=O)c2cccc3cc(-c4cccc5[nH]nc(N)c45)ccc23)ccc1F`, the activity vs control was 30% (CSF1R Y969C; enzyme activity; inhibitor; 0.1 µM).
`C[C@@H]1CCN(c2nccc(-c3cnn4ncccc34)n2)C1` has a remaining binding of 78% (CSF1R autoinhibited; binding; 1 µM).
`CS(=O)(=O)Nc1cccc(-c2csc(NC(=O)CSc3nc4nccnc4c(=O)n3CCc3ccccc3)n2)c1` gave an inhibition of 8% (CSF1R; enzyme activity; inhibitor; 10 µM).
For `CS(=O)(=O)N1CCCC(NC(=O)[C@H](CCC2CCCCC2)NC(=O)c2ccc(CNC(=O)c3cnc4ccccn34)cc2)C1` (stereo partly shown), the remaining binding was 100% (CSF1R autoinhibited; cell-free assay; competition with immobilised ligand; 0.1 µM).
The inhibition of `CNC(=O)c1cc2c(Oc3ccc(NC(=O)C4(C(=O)Nc5ccc(F)cc5)CC4)cc3)ccnc2cc1OC` is reported as 98% (CSF1R; enzyme activity; inhibitor; radiometric; 1 µM).
`c1cnn2ncc(-c3ccnc(N4CCC45COC5)n3)c2c1` gave a remaining binding of 100% (CSF1R; binding; 1 µM).
With `Cc1ccc(NC(=O)c2ccc(C)c(C(F)(F)F)c2)cc1C#Cc1nn(C2CCC(O)CC2)c2ncnc(N)c12` (stereo not shown) the remaining signal was 4% (CSF1R; cell-free assay; 10 µM).
With `Oc1ccc(-c2nc(-c3ccncc3)c(-c3ccc(F)cc3)[nH]2)cc1` the remaining signal was 96.9% (CSF1R; cell-free assay; 0.5 µM).
For `COc1cccc(CNC(=O)c2nc3scc(COCc4ccc(C(=O)O)cc4)c3c(=O)[nH]2)c1`, the remaining binding was 100% (CSF1R autoinhibited; cell-free assay; competition with immobilised ligand; 1 µM).
The inhibition of `CCN(CC)CCNC(=O)c1c(C)[nH]c(/C=C2\C(=O)Nc3ccc(F)cc32)c1C` is reported as 98% (CSF1R; cell-free assay; 10 µM).
`CCCOc1ccc(OC)c(F)c1C(=O)c1ccc(C(=O)N[C@@H]2CNC[C@H]2NC(=O)c2ccc3[nH]ncc3c2)cc1` has a remaining activity of 57% (CSF1R Y969C; enzyme activity; inhibitor; 10 µM).
The remaining signal of `Nc1ncnc2occ(-c3ccc(NC(=O)Nc4cc(C(F)(F)F)ccc4F)cc3)c12` is reported as 0.95% (CSF1R autoinhibited; cell-free assay; 20 µM).
For `Cc1ccc(NC(=O)c2ccc(CN3CCN(C)CC3)cc2)cc1Nc1nccc(-c2cncc(-c3oncc3C)c2)n1`, the remaining activity was at most 50% (CSF1R; enzyme activity; inhibitor; 0.5 µM).
For `N#CCCc1ccc2c(c1)-c1[nH]c3ccc([N+](=O)[O-])cc3c1CC(=O)N2`, the remaining signal was 43.4% (CSF1R; cell-free assay; 0.5 µM).
With `CN(C)C1CCN(CC#Cc2nn(C3CCCC3)c3nc(NCc4ccccc4)ncc23)C1` (stereo not shown) the inhibition was 107% (CSF1R; enzyme activity; inhibitor; FRET; 10 µM).
The inhibition of `CC/C(=N\NC(=O)NCc1cccc(O)c1)c1ccc(O)c(C)c1O` is reported as -4.4% (CSF1R; enzyme activity; inhibitor; 0.1 µM).
With `COc1cc(-c2cn(C3CCc4c(F)cccc4N(CC(F)(F)F)C3=O)nn2)ccc1-n1cnc(C)c1` (stereo not shown) the remaining binding was 100% (CSF1R autoinhibited; cell-free assay; competition with immobilised ligand; 1 µM).
With `CCCS(=O)(=O)Nc1ccc(F)c(C(=O)c2c[nH]c3ncc(-c4ccc(Cl)cc4)cc23)c1F` the inhibition was under 20% (CSF1R; enzyme activity; inhibitor; 1 µM).
For `COc1cc2ncnc(Nc3ccc(Oc4ccccc4)c(C)c3C)c2cc1OC`, the inhibition was 8% (CSF1R; enzyme activity; inhibitor; 1 µM).
With `C[C@@H]1CN(c2cc(-c3nn(C)c4ccc(OC5(C)CC5)cc34)ncn2)C[C@H](C)O1` the remaining binding was 55% (CSF1R autoinhibited; cell-free assay; competition with immobilised ligand; 1 µM).
`Oc1cccc(-c2nc(N3CCOCC3)c3oc4ncccc4c3n2)c1` gave a remaining signal of 108% (CSF1R; cell-free assay; 0.5 µM).
`COc1ccnn2ncc(-c3ccnc(N(C)C)n3)c12` gave a remaining binding of 91% (CSF1R autoinhibited; binding; 1 µM).
The remaining activity of `CC(C)(C)c1nc2c(s1)c1nc(N)ncc1c1ccc(NS(=O)(=O)c3c(F)cccc3F)c(F)c12` is reported as 109% (CSF1R; enzyme activity; inhibitor; radiometric; 1 µM).
`Cc1sc(C(=O)NC2COC2)cc1-n1cc(NC(=O)Nc2c(F)cccc2Cl)cn1` gave a remaining activity of 103% (CSF1R; enzyme activity; inhibitor; 10 µM).
`Nc1cnc(N2CCc3cc(S(=O)(=O)Nc4c(F)cc(Cl)cc4F)cc(N4CCCC4=O)c32)nc1` gave a remaining binding of 100% (CSF1R autoinhibited; cell-free assay; competition with immobilised ligand; 1 µM).
`C=CC(=O)Nc1cc(Nc2nccc(Nc3cc(Cl)c(F)cc3C(C)(C)O)n2)c(OC)cc1N1CC[C@@H](N(C)C)C1` gave an inhibition of 13% (CSF1R; enzyme activity; inhibitor; 1 µM).
The remaining binding of `CN(C(=O)c1ccccc1)c1cc(N(C)c2ccc3c(c2)CCc2ccc(C(=O)NCCN4CCOCC4)cc2C3=O)ccc1F` is reported as 98% (CSF1R; cell-free assay; competition with immobilised ligand; 1 µM).
`COc1cc2ncnc(Nc3ccc(F)c(Cl)c3)c2cc1OCCCN1CCOCC1` has a remaining signal of 110% (CSF1R; cell-free assay; 0.5 µM).
With `CCOC(=O)c1cc2cc(-c3cc(C(=O)NCc4ccc(C(=O)O)cc4)nn3C)ccc2[nH]1` the remaining binding was 94% (CSF1R autoinhibited; cell-free assay; competition with immobilised ligand; 0.1 µM).
The remaining activity of `Cc1cnc(NC2CCOCC2)nc1-n1cnc(C(=O)NC(CN)c2cc(F)cc(Cl)c2)c1` (stereo not shown) is reported as 103% (CSF1R; enzyme activity; inhibitor; radiometric; 1 µM).
`CN(C)c1nccc(-c2cnn3ncccc23)n1` has a remaining binding of 100% (CSF1R autoinhibited; binding; 1 µM).
`CC(=O)C1=C(C)N(c2cccc(C(F)(F)F)c2)C(=O)N[C@@H]1c1ccc(C#N)nc1` has a remaining binding of 99.4% (CSF1R; cell-free assay; competition with immobilised ligand; 1 µM).
